Measured values collected from several papers.
Each line is one published result; the experiments were not run side by side.
Observed: cell growth or viability

CC(C)(C)c1cnc(CSc2cnc(NC(=O)C3CCN(CCCCCSc4cccc5c4CN(C4CCC(=O)NC4=O)C5=O)CC3)s2)o1 (stereo not shown) has a viability of 0% (HH; CCK-8; 0.5 µM).
The viability of CC(=O)c1nn(-c2ccccc2Cl)/c(=N/N=C(\C)c2ccc(NC(=O)c3ccccc3)cc2)s1 is reported as 6.13% (HepG2; MTT; 0.312 µM).
For CC(=NNC(=S)Nc1ccccc1)c1ccc(Nc2nnc(-c3ccc(Cl)cc3)c3ccccc23)cc1, the viability was 79.5% (HepG2; MTT; 0.625 µM; 24 h).
CC(=O)c1nn(-c2ccc(C)cc2)/c(=N/N=C(\C)c2ccc(NC(=O)c3ccccc3)cc2)s1 gave a viability of 6.81% (HepG2; MTT; 2.5 µM).
The viability of CC(C)(C)c1cnc(CSc2cnc(NC(=O)C3CCN(C(=O)COCCOCCSc4cccc5c4C(=O)N(C4CCC(=O)NC4=O)C5=O)CC3)s2)o1 (stereo not shown) is reported as 94.2% (HH; CCK-8; 0.2 µM).
CC(=O)Nc1ccc(/C(C)=N/N=c2\sc(C(C)=O)nn2-c2ccc(C)cc2)cc1 gave a viability of 86% (HepG2; MTT; 5 µM).
For CC(C)(C)c1cnc(CSc2cnc(NC(=O)C3CCN(C(=O)CCCSc4cccc5c4C(=O)N(C4CCC(=O)NC4=O)C5=O)CC3)s2)o1 (stereo not shown), the viability was 8.16% (HH; CCK-8; 1 µM).
The viability of CCOC(=O)c1nn(-c2cccc(Cl)c2)/c(=N/N=C(\C)c2ccc(NC(=O)c3ccccc3)cc2)s1 is reported as 81.9% (HepG2; MTT; 78 nM).
The viability of CC(=NNC(=O)c1ccc(N)cc1)c1ccc(Nc2nnc(-c3ccc(Cl)cc3)c3ccccc23)cc1 is reported as 91.5% (HepG2; MTT; 0.625 µM; 24 h).
For CC(=NNC(=O)COc1ccc2c(C)c(Cc3ccccc3)c(=O)oc2c1C)c1ccc(Br)cc1, the viability was 62.9% (HepG2; MTT; 0.2 µg/mL).
CC(=NNC(=O)c1ccccc1Cl)c1ccc(Nc2nnc(-c3ccc(Cl)cc3)c3ccccc23)cc1 gave a viability of 28.3% (HepG2; MTT; 0.625 µM; 24 h).
With CC(C)(C)c1cnc(CSc2cnc(NC(=O)C3CCN(CCCCSc4cccc5c4C(=O)N(C4CCC(=O)NC4=O)C5=O)CC3)s2)o1 (stereo not shown) the viability was 1.85% (HH; CCK-8; 0.2 µM).
With O=C(C=Cc1ccccc1)Nc1ccc(Oc2nnc(-c3ccc(Cl)cc3)c3ccccc23)cc1 the viability was 78.5% (HepG2; MTT; 0.625 µM; 24 h).
CCOC(=O)c1nn(-c2cccc(Cl)c2)/c(=N/N=C(\C)c2ccc(NC(=O)c3ccc(Cl)cc3)cc2)s1 has a viability of 2.86% (HepG2; MTT; 2.5 µM).
The viability of CC(=NNC(=O)c1ccccc1)c1ccc(Nc2nnc(-c3ccc(Cl)cc3)c3ccccc23)cc1 is reported as 99.6% (HepG2; MTT; 0.312 µM; 24 h).
With CC(C)(C)c1cnc(CSc2cnc(NC(=O)C3CCN(CCCCCCCCSc4cccc5c4C(=O)N(C4CCC(=O)NC4=O)C5=O)CC3)s2)o1 (stereo not shown) the viability was 99.5% (HH; CCK-8; 1 nM).
